Key:
[1] = Intrinsic clearance in human liver microsomes at 1 uM after 30 mins by reverse phase HPLC analysis in presence of NADPH; assay type: ADME; conditions: read-out: CLH
In short: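 Reactions were stopped with MeCN after 0 or 30 min. Samples were analysed by reverse-phase HPLC–tandem MS to give intrinsic clearance (µl/min/mg).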

[2] = target: Mitogen-activated protein kinase kinase kinase 9 (Homo sapiens) (UniProt P80192); assay: Inhibition of MLK1 (unknown origin) at 1 uM relative to control; values are per cent of control
[3] = target: Serine/threonine-protein kinase Nek4 (Homo sapiens) (UniProt P51957); assay: Inhibition of NEK4 (unknown origin) at 1 uM relative to control; values are per cent of control
[4] = target: T1, Calcium/calmodulin-dependent protein kinase type IV (Homo sapiens) (UniProt Q16566); assay: Inhibition of CAMK4 (unknown origin) at 1 uM relative to control; values are per cent of control
T1 sequence (whole entry): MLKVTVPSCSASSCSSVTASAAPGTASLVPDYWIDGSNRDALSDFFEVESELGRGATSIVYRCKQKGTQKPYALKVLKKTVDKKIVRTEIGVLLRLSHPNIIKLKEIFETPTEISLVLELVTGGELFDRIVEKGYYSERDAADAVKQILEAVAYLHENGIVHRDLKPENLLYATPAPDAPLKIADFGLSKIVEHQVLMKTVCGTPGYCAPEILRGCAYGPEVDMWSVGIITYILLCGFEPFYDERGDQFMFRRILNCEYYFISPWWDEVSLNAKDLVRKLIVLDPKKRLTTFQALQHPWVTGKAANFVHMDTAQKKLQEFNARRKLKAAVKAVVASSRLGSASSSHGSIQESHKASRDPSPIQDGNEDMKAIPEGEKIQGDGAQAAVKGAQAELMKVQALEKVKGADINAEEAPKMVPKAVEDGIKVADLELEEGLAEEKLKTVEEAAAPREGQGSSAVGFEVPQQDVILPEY

[5] = target: Serine/threonine-protein kinase mTOR (Homo sapiens) (UniProt P42345); assay: Inhibition of MTOR (unknown origin) at 1 uM relative to control; values are per cent of control
[6] = target: Tyrosine-protein kinase ABL1 (Homo sapiens) (UniProt P00519); assay: Inhibition of phosphorylated ABL1 (unknown origin) at 1 uM relative to control; values are per cent of control
[7] = target: Serine/threonine-protein kinase B-raf (Homo sapiens) (UniProt P15056); assay: Inhibition of BRAF (unknown origin) at 1 uM relative to control; values are per cent of control
[8] = target: T2, Mitogen-activated protein kinase 12 (Homo sapiens) (UniProt P53778); assay: Inhibition of p38-gamma (unknown origin) at 1 uM relative to control; values are per cent of control
T2 sequence (whole entry): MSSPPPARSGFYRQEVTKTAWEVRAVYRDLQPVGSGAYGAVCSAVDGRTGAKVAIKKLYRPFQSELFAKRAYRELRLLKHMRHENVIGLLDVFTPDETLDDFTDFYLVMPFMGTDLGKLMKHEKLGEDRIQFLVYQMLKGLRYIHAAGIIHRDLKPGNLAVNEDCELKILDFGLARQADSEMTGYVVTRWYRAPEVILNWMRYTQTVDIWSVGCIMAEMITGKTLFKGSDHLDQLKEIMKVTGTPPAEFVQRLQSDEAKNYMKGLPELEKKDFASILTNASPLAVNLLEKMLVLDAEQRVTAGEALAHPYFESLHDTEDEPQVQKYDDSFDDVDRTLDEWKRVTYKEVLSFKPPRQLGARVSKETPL

[9] = target: T3, Mitogen-activated protein kinase kinase kinase 7 (Homo sapiens) (UniProt O43318); assay: Inhibition of TAK1 (unknown origin) at 1 uM relative to control; conditions: values are per cent of control
T3 sequence (whole entry): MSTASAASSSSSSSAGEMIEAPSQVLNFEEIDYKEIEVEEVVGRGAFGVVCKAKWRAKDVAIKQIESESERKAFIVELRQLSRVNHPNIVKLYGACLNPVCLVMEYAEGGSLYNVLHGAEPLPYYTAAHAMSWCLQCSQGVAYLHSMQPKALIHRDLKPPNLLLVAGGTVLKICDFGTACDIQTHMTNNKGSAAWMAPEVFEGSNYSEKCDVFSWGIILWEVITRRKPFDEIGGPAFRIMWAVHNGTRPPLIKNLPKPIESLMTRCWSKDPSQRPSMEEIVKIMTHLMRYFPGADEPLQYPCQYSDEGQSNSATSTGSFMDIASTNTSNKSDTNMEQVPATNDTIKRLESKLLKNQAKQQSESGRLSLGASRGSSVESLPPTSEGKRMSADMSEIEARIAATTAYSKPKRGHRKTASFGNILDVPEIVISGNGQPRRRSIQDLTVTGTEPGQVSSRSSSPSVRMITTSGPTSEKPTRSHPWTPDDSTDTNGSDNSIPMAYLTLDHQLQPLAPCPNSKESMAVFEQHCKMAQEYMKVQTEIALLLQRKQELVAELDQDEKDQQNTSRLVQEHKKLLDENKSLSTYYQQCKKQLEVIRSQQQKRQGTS
In short: (§1)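 KinomeSCAN competitive binding panel of 100 kinases; compounds tested at 1 µM in duplicate; read-out is percent […] control.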

[10] = target: Cyclin-dependent kinase 8 (Homo sapiens) (UniProt P49336); assay: Inhibition of CDK8 (unknown origin) at 1 uM relative to control; values are per cent of control
[11] = target: Tyrosine-protein kinase Lyn (Homo sapiens) (UniProt P07948); assay: Inhibition of LYN (unknown origin) at 1 uM relative to control; values are per cent of control
[12] = target: Angiopoietin-1 receptor (Homo sapiens) (UniProt Q02763); assay: Inhibition of TIE2 (unknown origin) at 1 uM relative to control; conditions: values are per cent of control; in short: as §1
[13] = target: Dual specificity protein kinase CLK1 (Homo sapiens) (UniProt P49759); assay: Inhibition of CLK1 (unknown origin) at 1 uM relative to control; values are per cent of control
Chain of Dual specificity protein kinase CLK1 (Homo sapiens) (P49759 whole entry, looked up): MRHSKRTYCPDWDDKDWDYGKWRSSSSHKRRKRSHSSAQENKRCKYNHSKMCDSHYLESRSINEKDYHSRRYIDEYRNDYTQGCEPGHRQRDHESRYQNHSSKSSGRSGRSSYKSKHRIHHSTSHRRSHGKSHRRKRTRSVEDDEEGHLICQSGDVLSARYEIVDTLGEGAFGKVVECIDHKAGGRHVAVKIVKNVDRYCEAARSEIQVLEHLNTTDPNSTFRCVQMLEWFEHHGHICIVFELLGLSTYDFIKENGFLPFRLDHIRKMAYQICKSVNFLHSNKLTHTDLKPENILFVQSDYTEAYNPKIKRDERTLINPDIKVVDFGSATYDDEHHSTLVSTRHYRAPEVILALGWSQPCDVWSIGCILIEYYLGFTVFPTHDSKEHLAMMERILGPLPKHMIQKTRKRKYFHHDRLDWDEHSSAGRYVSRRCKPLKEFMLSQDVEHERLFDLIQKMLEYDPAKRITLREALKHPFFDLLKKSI

Chain of Mitogen-activated protein kinase kinase kinase 9 (Homo sapiens) (P80192 whole entry, looked up): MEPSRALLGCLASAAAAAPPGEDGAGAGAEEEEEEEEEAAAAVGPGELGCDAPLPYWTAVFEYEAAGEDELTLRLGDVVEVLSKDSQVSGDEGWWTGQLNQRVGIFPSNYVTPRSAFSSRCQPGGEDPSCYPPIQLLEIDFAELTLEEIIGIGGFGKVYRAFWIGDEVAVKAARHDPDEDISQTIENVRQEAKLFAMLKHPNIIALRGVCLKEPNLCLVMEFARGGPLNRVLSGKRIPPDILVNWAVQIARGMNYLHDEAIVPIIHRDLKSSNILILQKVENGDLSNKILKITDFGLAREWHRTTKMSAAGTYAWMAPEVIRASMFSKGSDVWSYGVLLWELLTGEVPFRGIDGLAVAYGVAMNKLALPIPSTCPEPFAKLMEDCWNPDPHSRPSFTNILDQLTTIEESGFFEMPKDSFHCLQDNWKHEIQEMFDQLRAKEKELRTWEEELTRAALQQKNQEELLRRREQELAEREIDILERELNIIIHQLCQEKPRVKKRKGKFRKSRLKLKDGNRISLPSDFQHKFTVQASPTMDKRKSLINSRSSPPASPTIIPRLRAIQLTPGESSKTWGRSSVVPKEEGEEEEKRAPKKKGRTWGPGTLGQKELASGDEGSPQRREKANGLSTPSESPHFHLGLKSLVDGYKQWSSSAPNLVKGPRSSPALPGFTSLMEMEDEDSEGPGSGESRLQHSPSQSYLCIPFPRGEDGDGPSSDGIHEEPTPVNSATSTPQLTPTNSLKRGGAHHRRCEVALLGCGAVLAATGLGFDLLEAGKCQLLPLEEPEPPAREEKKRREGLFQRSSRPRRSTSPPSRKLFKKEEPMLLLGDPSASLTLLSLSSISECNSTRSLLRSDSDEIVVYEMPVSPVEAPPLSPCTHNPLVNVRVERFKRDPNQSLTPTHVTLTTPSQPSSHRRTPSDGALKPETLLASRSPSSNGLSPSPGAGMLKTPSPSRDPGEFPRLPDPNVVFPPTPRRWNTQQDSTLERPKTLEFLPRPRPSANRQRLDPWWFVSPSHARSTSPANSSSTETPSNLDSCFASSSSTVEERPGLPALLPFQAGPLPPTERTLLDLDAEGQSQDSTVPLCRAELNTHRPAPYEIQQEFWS
Chain of Tyrosine-protein kinase Lyn (Homo sapiens) (P07948 2-512 limits assumed): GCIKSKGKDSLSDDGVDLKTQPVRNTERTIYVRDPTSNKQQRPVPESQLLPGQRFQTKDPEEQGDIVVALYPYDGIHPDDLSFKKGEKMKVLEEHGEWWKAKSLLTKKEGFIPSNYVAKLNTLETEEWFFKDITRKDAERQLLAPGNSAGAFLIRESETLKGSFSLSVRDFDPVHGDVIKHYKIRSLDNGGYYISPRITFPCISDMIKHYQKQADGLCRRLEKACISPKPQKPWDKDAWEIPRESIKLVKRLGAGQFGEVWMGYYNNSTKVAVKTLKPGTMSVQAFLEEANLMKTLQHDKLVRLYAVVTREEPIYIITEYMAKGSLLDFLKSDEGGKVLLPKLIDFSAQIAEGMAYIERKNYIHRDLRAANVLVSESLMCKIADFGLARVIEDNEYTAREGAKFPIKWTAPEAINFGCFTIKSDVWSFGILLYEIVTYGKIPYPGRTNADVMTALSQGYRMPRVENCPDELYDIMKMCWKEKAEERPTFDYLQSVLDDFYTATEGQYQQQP
Chain of Serine/threonine-protein kinase B-raf (Homo sapiens) (P15056 whole entry): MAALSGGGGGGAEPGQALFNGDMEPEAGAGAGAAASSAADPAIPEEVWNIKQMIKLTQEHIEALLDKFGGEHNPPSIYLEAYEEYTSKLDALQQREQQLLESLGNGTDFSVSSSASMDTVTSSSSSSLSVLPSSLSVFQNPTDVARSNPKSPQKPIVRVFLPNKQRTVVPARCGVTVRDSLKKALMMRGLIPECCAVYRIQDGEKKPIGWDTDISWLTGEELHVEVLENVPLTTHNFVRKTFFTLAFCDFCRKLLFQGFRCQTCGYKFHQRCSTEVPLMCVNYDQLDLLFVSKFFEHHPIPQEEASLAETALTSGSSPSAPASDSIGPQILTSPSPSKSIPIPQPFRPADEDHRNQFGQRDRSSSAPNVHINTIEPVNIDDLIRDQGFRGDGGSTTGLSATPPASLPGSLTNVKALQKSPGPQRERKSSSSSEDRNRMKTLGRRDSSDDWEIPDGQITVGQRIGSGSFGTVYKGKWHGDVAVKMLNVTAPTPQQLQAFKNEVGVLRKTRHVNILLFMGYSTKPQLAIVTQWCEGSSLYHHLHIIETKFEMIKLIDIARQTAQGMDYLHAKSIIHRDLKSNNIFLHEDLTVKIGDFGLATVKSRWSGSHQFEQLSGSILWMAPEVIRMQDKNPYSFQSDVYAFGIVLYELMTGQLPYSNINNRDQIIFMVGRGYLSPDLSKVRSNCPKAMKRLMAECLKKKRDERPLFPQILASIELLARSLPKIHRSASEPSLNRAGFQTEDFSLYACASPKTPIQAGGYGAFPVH
Chain of Cyclin-dependent kinase 8 (Homo sapiens) (P49336 whole entry): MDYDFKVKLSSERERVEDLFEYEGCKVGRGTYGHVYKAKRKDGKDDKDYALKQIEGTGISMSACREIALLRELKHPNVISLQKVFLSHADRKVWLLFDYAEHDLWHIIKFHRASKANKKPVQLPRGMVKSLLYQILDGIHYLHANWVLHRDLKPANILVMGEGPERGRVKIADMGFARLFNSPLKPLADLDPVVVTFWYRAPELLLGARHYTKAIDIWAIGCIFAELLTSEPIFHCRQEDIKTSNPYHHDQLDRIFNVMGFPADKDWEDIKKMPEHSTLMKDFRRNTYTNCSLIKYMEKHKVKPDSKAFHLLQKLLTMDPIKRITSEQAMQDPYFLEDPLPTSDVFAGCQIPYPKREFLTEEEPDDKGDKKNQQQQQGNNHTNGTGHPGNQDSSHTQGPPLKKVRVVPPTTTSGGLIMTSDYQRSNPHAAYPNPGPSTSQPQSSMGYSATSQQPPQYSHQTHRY
Chain of Tyrosine-protein kinase ABL1 (Homo sapiens) (P00519 whole entry): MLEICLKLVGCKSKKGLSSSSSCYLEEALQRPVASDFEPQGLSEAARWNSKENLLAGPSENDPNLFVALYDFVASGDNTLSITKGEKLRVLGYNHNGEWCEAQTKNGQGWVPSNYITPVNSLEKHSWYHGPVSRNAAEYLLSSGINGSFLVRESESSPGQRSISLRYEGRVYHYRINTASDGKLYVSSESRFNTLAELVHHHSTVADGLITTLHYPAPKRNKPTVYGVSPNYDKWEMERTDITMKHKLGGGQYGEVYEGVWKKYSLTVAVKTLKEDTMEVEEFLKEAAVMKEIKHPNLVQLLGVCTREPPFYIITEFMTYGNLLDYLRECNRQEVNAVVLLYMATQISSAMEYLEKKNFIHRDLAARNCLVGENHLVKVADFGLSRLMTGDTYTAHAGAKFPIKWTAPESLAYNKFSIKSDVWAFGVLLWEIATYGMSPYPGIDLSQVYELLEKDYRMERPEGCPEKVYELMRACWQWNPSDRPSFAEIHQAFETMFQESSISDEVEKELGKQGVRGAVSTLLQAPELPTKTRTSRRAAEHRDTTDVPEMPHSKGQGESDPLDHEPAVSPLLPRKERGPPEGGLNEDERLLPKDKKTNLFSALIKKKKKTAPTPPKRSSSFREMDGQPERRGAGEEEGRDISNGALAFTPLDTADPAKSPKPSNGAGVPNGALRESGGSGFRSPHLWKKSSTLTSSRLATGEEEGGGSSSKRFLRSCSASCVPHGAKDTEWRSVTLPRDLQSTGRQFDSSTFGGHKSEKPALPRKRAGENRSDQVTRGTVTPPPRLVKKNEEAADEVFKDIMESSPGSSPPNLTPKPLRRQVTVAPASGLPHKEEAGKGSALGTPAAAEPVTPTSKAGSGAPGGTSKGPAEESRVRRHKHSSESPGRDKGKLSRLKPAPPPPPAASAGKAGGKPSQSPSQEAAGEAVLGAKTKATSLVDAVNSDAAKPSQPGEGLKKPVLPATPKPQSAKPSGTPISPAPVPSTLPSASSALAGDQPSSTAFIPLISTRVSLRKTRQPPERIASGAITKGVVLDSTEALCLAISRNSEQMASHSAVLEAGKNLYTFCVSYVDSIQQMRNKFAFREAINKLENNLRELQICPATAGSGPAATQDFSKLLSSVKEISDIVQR

| Structure (SMILES) | microsomal CLint at 1 µM [1] [µL/min/mg] | residual activity [2] [%] | residual activity [3] [%] | residual activity [4] [%] | residual activity [5] [%] | residual activity [6] [%] | residual activity [7] [%] | residual activity [8] [%] | residual binding, % of control [9] [%] | residual activity [10] [%] | residual activity [11] [%] | residual binding, % of control [12] [%] | residual activity [13] [%] |
| --- | --- | --- | --- | --- | --- | --- | --- | --- | --- | --- | --- | --- | --- |
| CCOC(=O)c1sc(-c2ccncc2)nc1O | 17 | 90 | 100 | 76 | 93 | 100 | 100 | 100 | 65 | 82 | 80 | 67 | 90 |
| COc1ccc(-c2nc(-c3ccnc(N)n3)sc2C(N)=O)c(Cl)c1 | 43 | 94 | 76 | 100 | 74 | 90 | 100 | 91 | 49 | 84 | 88 | 99 | 2.3 |
| NC(=O)c1sc(-c2ccnc(N)n2)nc1-c1ccc(Cl)cc1Cl | 19 | 99 | 93 | 100 | 93 | 100 | 80 | 65 | 34 | 97 | 81 | 82 | 1.3 |

— ChEMBL document CHEMBL3259739, “Synthesis and structure-activity relationship of trisubstituted thiazoles as Cdc7 kinase inhibitors” (Eur J Med Chem, 2014)
